Compound activity from PubChem BioAssay.
UBC13 polyUb – blocks human UBC13 polyubiquitin chain formation; P61088; TR-FRET; inhibition, % at 20 µM; 330,000 compounds, 0.47% hits; AID 485273; in the data active = inhibition above about 45%, passing the limit was not always enough; inconclusive = no clear call, values can overlap the other calls
Target sequence (P61088 whole entry, looked up): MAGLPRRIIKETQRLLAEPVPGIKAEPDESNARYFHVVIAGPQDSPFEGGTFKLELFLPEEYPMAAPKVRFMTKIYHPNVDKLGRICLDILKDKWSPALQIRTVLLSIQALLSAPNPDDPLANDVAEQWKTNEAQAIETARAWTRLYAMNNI
SR-BI HDL uptake – blocks mouse SR-BI lipid uptake from DiI-HDL | inhibition, % at 12.5 µM | 320,000 compounds, 0.96% hits | ldlA[mSR-BI] CHO cells, DiI-HDL uptake fluorescence, 3 h;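 active = mean replicate inhibition of at least 70% and a set share of replicates each scoring 70 or more; inconclusive = meets just one of the two criteria; inactive = fails both criteria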
Target sequence (Q61009 whole entry, looked up): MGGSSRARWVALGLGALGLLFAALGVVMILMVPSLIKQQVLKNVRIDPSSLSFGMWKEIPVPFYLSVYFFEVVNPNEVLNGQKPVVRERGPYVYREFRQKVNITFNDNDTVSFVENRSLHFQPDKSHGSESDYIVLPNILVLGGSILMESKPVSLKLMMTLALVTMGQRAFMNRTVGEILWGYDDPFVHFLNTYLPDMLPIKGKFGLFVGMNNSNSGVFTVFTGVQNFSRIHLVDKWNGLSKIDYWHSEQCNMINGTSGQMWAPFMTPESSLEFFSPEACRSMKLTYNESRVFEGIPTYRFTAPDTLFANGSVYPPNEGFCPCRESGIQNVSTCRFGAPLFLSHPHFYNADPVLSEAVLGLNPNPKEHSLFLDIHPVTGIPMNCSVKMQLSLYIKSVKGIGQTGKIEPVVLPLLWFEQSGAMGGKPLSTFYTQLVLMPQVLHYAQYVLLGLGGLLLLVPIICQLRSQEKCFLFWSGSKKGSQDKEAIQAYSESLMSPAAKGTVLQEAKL
SR-BI DiI-HDL act – SR-BI HDL lipid transfer activation. 320,000 compounds, 0.096% hits. CHO ldlA[mSR-BI] cells, DiI-HDL uptake fluorescence, 3 h; 100 = double the neutral-control signal. AID 504775. activation, % at 12.5 µM;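 active = mean replicate activation of at least 60% and every replicate at or above 60%; inconclusive = mean or all-replicate condition met, but not both; inactive = mean below 60% and not all replicates reaching 60%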
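Material: SR-BI-overexpressing, LDLR-lacking CHO cells; schedule: compound exposure 3 h, 37 °C; reagent: DiI-labelled HDL at 10 µg/mL final; technique: bottom-read fluorescence, 550/595 nm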
Neddyl block – blocks human cullin neddylation. 360,000 compounds, 0.58% hits. AID 651699. P61081+Q13564. TR-FRET cullin neddylation, biochemical. inhibition, % at 25 µM; in the data active = inhibition above about 36%
Large screens that a line does not name were inactive. Shown are actives, neighbours in structure and some others; about 1.9% of the full set was active somewhere.

COc1ccccc1C(=O)NNC(=S)NC(=O)c1cccs1	none
Nc1cc([N+](=O)[O-])cc2oc(-c3ccccc3)cc12	SR-BI HDL uptake 70
C/C=C(\C)C(=O)O[C@@H]([C@H](O)c1cc2ccc(=O)oc2cc1OC)C(C)(C)O	none (not shown: Neddyl block)
COc1cc(/C=C2/C(=N)N3C=CSC3=NC2=O)ccc1OCCCOc1c(C)cccc1C	SR-BI HDL uptake 81 (not shown: Neddyl block)
CC(=O)c1ccc(OCC(O)CN2CCN(CC(O)COc3ccc(C(C)=O)cc3)CC2)cc1 (stereo not given)	none
CC(O)(c1cccc(F)c1)c1nc(-c2cccc3cccnc23)cs1 (stereo not given)	none (no result: UBC13 polyUb, SR-BI HDL uptake, SR-BI DiI-HDL act)
COc1cc(NC(=O)c2cccc([N+](=O)[O-])c2)ccc1NC(=O)c1cc2ccccc2o1	none
COc1ccc(C(C)=O)cc1Cn1c(C)c(C(=O)NC2CC2)sc1=O	none (no result: UBC13 polyUb, SR-BI HDL uptake, SR-BI DiI-HDL act)
O=C(O)c1ccc(-c2ccc(-c3ccccc3)cc2)s1	Neddyl block 51
COc1ccc2c(-c3ccc(SC)cc3)c(-c3ccc(S(C)(=O)=O)cc3)sc2c1	UBC13 polyUb inconclusive, SR-BI HDL uptake 81
Cc1ccc(S(=O)(=O)Nc2cccc(-c3ccc(N4CCCCCC4)nn3)c2)cc1	none
CCOc1ccc(OCC(O)CNC2CCN(Cc3ccccc3)CC2)cc1 (stereo not given)	none (no result: SR-BI HDL uptake, SR-BI DiI-HDL act)
COc1cc(OC)cc(-c2cc3ccc(OC)cc3cn2)c1	SR-BI HDL uptake 90.3
COc1ccc(-c2oc3ccc(-c4ccc(OC)nc4)cc3c2C#CC2(O)CCCCC2)cc1	SR-BI HDL uptake 85 (not shown: Neddyl block)
CCCC(=O)Nc1nc(-c2ccc3c(c2)CCN3S(C)(=O)=O)cs1	none
COc1ccc2c(=O)c3c(=O)n(-c4ccccc4)c(-c4ccc(C)cc4)nc3oc2c1	SR-BI HDL uptake 92
Cc1nc(N/N=C/c2ccc(O)cc2)c2cnn(-c3ccccc3)c2n1	SR-BI HDL uptake 75 (not shown: Neddyl block)
COc1ccc(OC)c(-c2cc(C(=O)Nc3cccc(Cl)c3)no2)c1	SR-BI HDL uptake 94 (not shown: Neddyl block)
Cc1cc(NC(=O)c2c(F)cccc2F)n(-c2nc3ccccc3[nH]2)n1	none
COC(=O)[C@]1(CC(C)C)N[C@H](c2ccc(-c3ccc(F)cc3)c(OC)c2)[C@@H]2C(=O)N(C)C(=O)[C@@H]21	SR-BI HDL uptake 89
COc1ccc(-n2nc(C(=O)NCC(=O)NCCCN3CC(C)CC(C)C3)c3ccccc3c2=O)cc1 (stereo not given)	none (no result: SR-BI HDL uptake, SR-BI DiI-HDL act)
C=CC(=O)Nc1cccc(Oc2ccnc(Nc3ccc(N4CCN(C)CC4)cc3)n2)c1	none (no result: UBC13 polyUb)
COCc1cccc(-c2csc(C(C)(NC(C)=O)c3ccc(OC)cc3)n2)c1 (stereo not given)	none (no result: UBC13 polyUb, SR-BI HDL uptake, SR-BI DiI-HDL act)
Fc1ccc2[nH]c3c(N4CCc5ccccc5C4)ncnc3c2c1	Neddyl block 45 (no result: SR-BI HDL uptake, SR-BI DiI-HDL act)
CC(C)(C)c1ccc(C(=O)NCC(=O)NNC(=O)c2ccccc2O)cc1	SR-BI HDL uptake 90
CCOC(=O)C1CCCN(C(=O)c2cc(-c3ccncc3)nc3ccccc23)C1 (stereo not given)	none
Cc1ccc(C(=O)OCC(=O)N2c3ccccc3NC(=O)C2(C)C)cc1S(=O)(=O)N1CCCCC1	SR-BI HDL uptake 84
CN(C)/C=C/C(=O)c1ccc2noc(-c3ccc(F)cc3)c2c1	SR-BI HDL uptake 86.5
CC(=O)Oc1ccc(C(=O)Nc2ccccc2C(=O)NCC(C)C)cc1	SR-BI HDL uptake 74
COc1ccc(C(=O)C=CNNC(=O)c2ccc(Cl)cc2)cc1	SR-BI HDL uptake 95
CCCn1c(C)cc(/C=C(\C#N)C(=O)OCC(=O)N(CC)c2c(N)n(Cc3ccccc3)c(=O)[nH]c2=O)c1C	none (no result: UBC13 polyUb)
O=C(CSc1nnc(CNC(=O)c2cccs2)o1)Nc1ccc(Br)cc1	none
Cc1cc(C)c2nc(N(CCCN(C)C)C(=O)c3ccc4c(c3)CCCC4)sc2c1	none (no result: SR-BI HDL uptake, SR-BI DiI-HDL act, Neddyl block)
CCOc1cc(/C=C2/C(=N)N3C=CSC3=NC2=O)ccc1OCCCOc1ccccc1C	SR-BI HDL uptake 102 (not shown: Neddyl block)
CCC(=O)N1CCCC1(C)C(=O)Nc1ccc2scnc2c1 (stereo not given)	none (no result: UBC13 polyUb, SR-BI HDL uptake, SR-BI DiI-HDL act)
CCCCn1nc2cc(C(=O)NC3CCc4ccccc43)ccc2c1OCC (stereo not given)	SR-BI HDL uptake 77 (not shown: Neddyl block)
CCOc1cccc(/C=N/NC(=S)Nc2ccccc2[N+](=O)[O-])c1O	SR-BI HDL uptake 128
CC(=O)c1cccc(NC(=O)Nc2csc3c2CCCC3)c1	SR-BI HDL uptake 75
CCOc1cc(CNc2ccccc2)cc(Br)c1OCc1ccc(F)cc1	SR-BI HDL uptake 74
Cc1ccc(S(=O)(=O)N2CCN(C(=O)CCc3c[nH]c4ccccc34)CC2)c(C)c1	none
O=C(COC(=O)/C=C/c1ccccc1)NC1CCS(=O)(=O)C1 (stereo not given)	none
Cc1ccc(S(=O)(=O)Nc2cc(C)cn(Cc3ccc(F)cc3)c2=O)cc1	none (no result: SR-BI HDL uptake, SR-BI DiI-HDL act)
CC1(C)CC(CC(=O)NC(=S)Nc2ccc([N+](=O)[O-])cc2)C(=O)O1 (stereo not given)	SR-BI HDL uptake 90
COc1ccc(CN(C)C(=O)/C=C/[C@H]2O[C@@H](n3cc(C)c(=O)[nH]c3=O)C[C@@H]2O)cc1OC	none (no result: UBC13 polyUb, SR-BI HDL uptake, SR-BI DiI-HDL act)
CCOc1ccc(N(C)C(=O)CCc2nnc3ccc(N4CCCCC4)nn23)cc1	none
CCN1C(=O)c2cccc3c(NS(=O)(=O)c4ccc(NC(C)=O)cc4)ccc1c23	none
Cc1ccc(S(=O)(=O)n2cccc2C)cc1	none (no result: SR-BI HDL uptake, SR-BI DiI-HDL act)
COc1ccc(/C=C/C2=CC(C)(C)NC(=S)N2)cc1OC	SR-BI HDL uptake 83
O=C(N/N=C/c1ccccc1OC(F)F)c1cc(-c2ccncc2)nc2ccccc12	SR-BI HDL uptake 90
COc1ccc(Cl)cc1NC(=O)CN(C)C(=O)c1cc(-c2ccncc2)nc2ccccc12	none
O=C(Cc1ccc(NC(=O)C2CCCN(C(=O)C3CCCC3)C2)cc1)Nc1cccc(C(=O)N2CCCCC2)c1 (stereo not given)	SR-BI HDL uptake 73 (no result: UBC13 polyUb)
Cc1ccccc1C(=O)N1CCc2cc(-c3csc(NC(=O)CN4CCCC4)n3)ccc21	none
Cc1cc(Br)cn2c(CC(C)(C)C)c(-c3cccc(Cl)c3)nc12	none (no result: UBC13 polyUb, SR-BI HDL uptake, SR-BI DiI-HDL act)
CC(C)OCCCNc1nc2c(cnn2C)c(=O)[nH]1	none (no result: UBC13 polyUb)
Cc1cccnc1C(c1ccc(F)cc1)N(C)C(=O)C1CCN(CCOc2ccc(Cl)cc2Cl)CC1 (stereo not given)	none (no result: UBC13 polyUb, SR-BI HDL uptake, SR-BI DiI-HDL act)
CC1(C)Cc2c(c(N3CCCC3)nc3sc(C(=O)Nc4ccccc4)c(N)c23)CO1	UBC13 polyUb inconclusive, SR-BI HDL uptake 76.3
C=CCN(c1ccccc1)S(=O)(=O)c1cccc(C(=O)NCc2ccco2)c1	none
COc1cc2ccccc2cc1C(=O)NC1CCC(C)CC1 (stereo not given)	SR-BI HDL uptake 71
CC1(C(=O)NS(=O)(=O)C2CC2)CCCN(C(=O)c2ccccc2OC(F)(F)F)C1 (stereo not given)	none (no result: UBC13 polyUb, SR-BI HDL uptake, SR-BI DiI-HDL act)
COCCNC(=O)C1CCCN(S(=O)(=O)c2ccc3c(c2)CC(C)N3C(=O)C2CC2)C1 (stereo not given)	none
CCCCCCCN1C(Nc2ccccc2)=NC[C@@H]1Cc1ccccc1	none
C=CC[n+]1c(/C=C2\C=Cc3cc(C)ccc3N2CC)ccc2ccccc21	SR-BI HDL uptake 80
COc1ccccc1CN1C(=O)[C@@H]2Cc3c([nH]c4ccccc34)C(C)(C)N2C1=O	SR-BI HDL uptake 76
CC(C)CC(C(=O)NC1CCCC1)N(Cc1cccs1)C(=O)c1snc(C(N)=O)c1N (stereo not given)	none
